Numbered stars: 1 amine (or outer) side, 2 acyl side, 3 side chain; on linkers, the order of the positions; unused ones are H or OH. Square brackets hold non-standard residues; d marks the D form. Peptide text beside a SMILES is read from it. * marks the point of attachment. Hydrocinnamoyl = O=C(CCc1ccccc1)*; Butanoyl(2-Et) = CCC(CC)C(=O)*; Tle = CC(C)(C)[C@H](N)C(=O)O; Pip = O=C(O)[C@@H]1CCCCN1; NH(3-pentyl) = CCC(CC)N*; Pyrrolidide = C1CCN(*)C1; CO = O=C([*:1])[*:2]; X2 = CCC(CC)CC(=O)*; X3 = CCC(CC)OC(=O)*; X1 = CCCC(CCC)N*; NHiPr = CC(C)N*
Target: T1, Ribonucleoside-diphosphate reductase large subunit (Herpes simplex virus (type 1 / strain 17), UniProt P08543)
T1 sequence (P08543 whole entry): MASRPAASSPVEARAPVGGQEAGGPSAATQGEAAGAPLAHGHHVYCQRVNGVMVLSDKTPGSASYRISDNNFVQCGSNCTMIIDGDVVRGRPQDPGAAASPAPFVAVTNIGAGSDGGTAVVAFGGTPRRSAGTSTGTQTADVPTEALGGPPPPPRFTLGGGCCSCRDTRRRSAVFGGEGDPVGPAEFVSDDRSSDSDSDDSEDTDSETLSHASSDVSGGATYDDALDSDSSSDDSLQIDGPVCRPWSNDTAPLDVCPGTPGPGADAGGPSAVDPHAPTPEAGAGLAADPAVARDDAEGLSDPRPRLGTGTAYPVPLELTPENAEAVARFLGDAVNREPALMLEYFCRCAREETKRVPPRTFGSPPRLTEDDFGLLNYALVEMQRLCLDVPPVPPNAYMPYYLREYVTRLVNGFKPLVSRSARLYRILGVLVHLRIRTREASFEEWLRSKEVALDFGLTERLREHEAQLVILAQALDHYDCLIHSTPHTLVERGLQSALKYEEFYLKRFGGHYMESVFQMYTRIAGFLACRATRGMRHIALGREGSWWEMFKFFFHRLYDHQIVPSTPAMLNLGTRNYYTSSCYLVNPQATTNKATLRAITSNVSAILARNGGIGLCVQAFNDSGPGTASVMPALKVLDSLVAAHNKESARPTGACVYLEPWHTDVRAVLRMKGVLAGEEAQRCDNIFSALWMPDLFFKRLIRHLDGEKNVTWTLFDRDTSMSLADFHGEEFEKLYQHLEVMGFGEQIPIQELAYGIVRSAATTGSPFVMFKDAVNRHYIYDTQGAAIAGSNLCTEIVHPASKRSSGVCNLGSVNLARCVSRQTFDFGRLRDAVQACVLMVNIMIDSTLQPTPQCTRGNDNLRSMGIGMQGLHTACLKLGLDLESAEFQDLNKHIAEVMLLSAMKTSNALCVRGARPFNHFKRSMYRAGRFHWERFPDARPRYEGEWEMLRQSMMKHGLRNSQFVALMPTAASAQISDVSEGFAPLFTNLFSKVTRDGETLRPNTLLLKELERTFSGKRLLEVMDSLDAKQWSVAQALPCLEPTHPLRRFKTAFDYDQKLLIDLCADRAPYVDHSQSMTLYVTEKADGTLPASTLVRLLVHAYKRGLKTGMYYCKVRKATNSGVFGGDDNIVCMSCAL
Assay: Inhibitory activity against Herpes simplex virus (HSV) ribonucleotide reductase (RR)
Outline: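 Radioligand binding assay for HSV ribonucleotide reductase subunit association, run per a previously published protocol. IC50 taken as the mean of at least four separate determinations, with standard deviation reported.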

| SMILES | IC50 [nM] |
| --- | --- |
| CCC(CC)NC(=O)N[C@H](C(=O)N[C@@H](C)C(=O)N[C@@H](CC(=O)O)C(=O)N[C@@H](CC(C)C)C(=O)O)C(C)(C)C ({NH(3-pentyl)-CO}-[Tle]ADL-OH) | 110000 |
| CCC(CC)NC(=O)N[C@H](C(=O)N1CCCC(C(=O)N2CCCC2)C1C(=O)N[C@@H](CC(=O)O)C(=O)N[C@@H](CC(C)C)C(=O)O)C(C)(C)C (stereo in doubt; 16) | 32 |
| CCC(CC)NC(=O)N[C@@H](C)C(=O)N[C@@H](CC(=O)N1CCCC1)C(=O)N[C@@H](CC(=O)O)C(=O)N[C@@H](CC(C)C)C(=O)O ({NH(3-pentyl)-CO}-AD(Pyrrolidide)DL-OH) | 41000 |
| CCC(CC)NC(=O)N[C@H](C(=O)N[C@@H](CC(=O)N1CCCC1)C(=O)N[C@@H](CC(=O)O)C(=O)N[C@@H](CC(C)C)C(=O)O)C(C)C ({NH(3-pentyl)-CO}-VD(Pyrrolidide)DL-OH) | 15 |
| CCC(CC)CC(=O)N[C@H](C(=O)N[C@@H](CC(=O)N1CCCC1)C(=O)N[C@@H](CC(=O)O)C(=O)N[C@@H](CC(C)C)C(=O)O)C(C)(C)C (X2-[Tle]D(Pyrrolidide)DL-OH) | 140 |
| CCC(CC)NC(=O)N[C@H](C(=O)N1CCCC(C(=O)NC)C1C(=O)N[C@@H](CC(=O)O)C(=O)N[C@@H](CC(C)C)C(=O)O)C(C)(C)C (stereo partly drawn) | 10 |
| CCC(CC)NC(=O)NC1CCCN([C@@H](CC(=O)N2CCCC2)C(=O)N[C@@H](CC(=O)O)C(=O)N[C@@H](CC(C)C)C(=O)O)C1=O (stereo partly drawn) | 240 |
| CC(C)C[C@H](NC(=O)[C@H](CC(=O)O)NC(=O)[C@H](CC(=O)N1CCCC1)NC(=O)[C@@H](NC(=O)NC(C)C)C(C)C)C(=O)O ({NHiPr-CO}-VD(Pyrrolidide)DL-OH) | 435 |
| CCC(CC)NC(=O)N[C@H](C(=O)N[C@@H](CC(=O)NC)C(=O)N[C@@H](CC(=O)O)C(=O)N[C@@H](CC(C)C)C(=O)O)C(C)(C)C ({NH(3-pentyl)-CO}-[Tle]D(NHMe)DL-OH) | 35 |
| CCC(CC)NC(=O)N[C@H](C(=O)N1CCCC(C(=O)N2CCCC2)C1C(=O)N[C@@H](CC(=O)O)C(=O)N[C@@H](CC(C)C)C(=O)O)C(C)(C)C (stereo in doubt; 17) | 3000 |
| CCCC(CCC)NC(=O)N[C@H](C(=O)N[C@@H](CC(=O)N1CCCC1)C(=O)N[C@@H](CC(=O)O)C(=O)N[C@@H](CC(C)C)C(=O)O)C(C)C ({X1-CO}-VD(Pyrrolidide)DL-OH) | 7 |
| CCC(CC)NC(=O)N[C@H](C(=O)N1CCCC[C@H]1C(=O)N[C@@H](CC(=O)O)C(=O)N[C@@H](CC(C)C)C(=O)O)C(C)(C)C ({NH(3-pentyl)-CO}-[Tle][Pip]DL-OH) | 750000 |
| CCC(CC)NC(=O)C[C@H](C(=O)N[C@@H](CC(=O)N1CCCC1)C(=O)N[C@@H](CC(=O)O)C(=O)N[C@@H](CC(C)C)C(=O)O)C(C)(C)C | 5 |
| CCC(CC)NC(=O)NC1CCN([C@@H](CC(=O)N2CCCC2)C(=O)N[C@@H](CC(=O)O)C(=O)N[C@@H](CC(C)C)C(=O)O)C1=O (stereo partly drawn) | 800 |
| CCC(CC)OC(=O)N[C@H](C(=O)N[C@@H](CC(=O)N1CCCC1)C(=O)N[C@@H](CC(=O)O)C(=O)N[C@@H](CC(C)C)C(=O)O)C(C)(C)C (X3-[Tle]D(Pyrrolidide)DL-OH) | 635 |
| CCC(CC)C(=O)N[C@H](C(=O)N[C@@H](CC(=O)N1CCCC1)C(=O)N[C@@H](CC(=O)O)C(=O)N[C@@H](CC(C)C)C(=O)O)C(C)C ({Butanoyl(2-Et)}-VD(Pyrrolidide)DL-OH) | 860 |
| CCC(CC)NC(=O)N[C@H](C(=O)N1CCC[C@H]1C(=O)N[C@@H](CC(=O)O)C(=O)N[C@@H](CC(C)C)C(=O)O)C(C)(C)C ({NH(3-pentyl)-CO}-[Tle]PDL-OH) | 100000 |
| CCC(CC)NC(=O)N[C@H](C(=O)N1CCC(C(=O)N2CCCC2)[C@H]1C(=O)N[C@@H](CC(=O)O)C(=O)N[C@@H](CC(C)C)C(=O)O)C(C)(C)C (stereo partly drawn) | 108 |
| CCC(CC)NC(=O)NCC(=O)N[C@@H](CC(=O)N1CCCC1)C(=O)N[C@@H](CC(=O)O)C(=O)N[C@@H](CC(C)C)C(=O)O ({NH(3-pentyl)-CO}-GD(Pyrrolidide)DL-OH) | 670 |
| CC(C)C[C@H](NC(=O)[C@H](CC(=O)O)NC(=O)[C@H](CC(=O)N1CCCC1)NC(=O)[C@@H](NC(=O)[C@@H](NC(=O)CCc1ccccc1)C(C)C)C(C)C)C(=O)O (Hydrocinnamoyl-VVD(Pyrrolidide)DL-OH) | 24 |
| CCC(CC)NC(=O)N[C@H](C(=O)N[C@@H](CC(=O)N1CCCC1)C(=O)N[C@@H](CC(=O)O)C(=O)N[C@@H](CC(C)C)C(=O)O)C(C)(C)C ({NH(3-pentyl)-CO}-[Tle]D(Pyrrolidide)DL-OH) | 3 |
| CC(=O)N[C@H](C(=O)N[C@H](C(=O)N[C@@H](CC(=O)N1CCCC1)C(=O)N[C@@H](CC(=O)O)C(=O)N[C@@H](CC(C)C)C(=O)O)C(C)C)C(C)C (Ac-VVD(Pyrrolidide)DL-OH) | 880 |
| CNC(=O)N[C@H](C(=O)N[C@@H](CC(=O)N1CCCC1)C(=O)N[C@@H](CC(=O)O)C(=O)N[C@@H](CC(C)C)C(=O)O)C(C)C ({NHMe-CO}-VD(Pyrrolidide)DL-OH) | 42000 |
